From PubChem
YB-1 expr inh – YB-1 expression inhibition; U2OS, qRT-PCR YB-1 vs CDIP delta delta Cp, 16 h; active compounds read high; zero = DMSO, each unit about twofold; 30,000 compounds, 0.37% hits; AID 434959; delta delta Cp (YB-1 minus CDIP) (no concentration beside the values);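 active = delta delta Cp rounded down to an integer at or above 3, about 3 SD of DMSO wells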;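 also: higher means less YB-1 transcript or more CDIP transcript relative to DMSO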
T cruzi intra – blocks T. cruzi growth inside host cells | intracellular Trypanosoma cruzi in host cells, plate reader | activity score (inhibition), % at 5.01 µM | 22,000 compounds, 4.9% hits; in the data active = activity score above about 55%;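 also: parasites and compound incubated about four days before reading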
INS-1E rescue – preserves ATP levels in cytokine-treated INS-1E cells. INS-1E cytokine-induced death, ATP luminescence, 48 h; normalised: neutral wells 0, positive control 100. AID 488910. 20,000 compounds, 0.1% hits. protection from cytokine-induced ATP loss, % at 10 µM;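 active = mean replicate protection from cytokine-induced ATP loss at least 50% and at least 75% of replicates each reaching 50%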
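assay system = INS-1E rat insulinoma cells | amount = 8000 cells per well | medium = phenol-red-free RPMI with 5% fetal bovine serum | doses = one compound concentration, pin transfer | timing = 48 h cytokine plus compound treatment, 10 min reagent incubation | also added = IL-1β, TNF-α and IFN-γ cytokine mix | signal = CellTiter-Glo luminescence measuring cellular ATP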
A number is an active result; - = inactive; . = not tested or not shown. Only a selection was taken, and hits are over-represented in it overall.

SMILES	YB-1 expr inh	T cruzi intra	INS-1E rescue
COc1ccc(NC(=O)Nc2ccc3c(c2)CC(=O)N([C@@H](C)CO)C[C@@H](C)[C@@H](CN(C)S(=O)(=O)c2cn(C)cn2)O3)cc1	-	-	-
O=C(CCCCCCC(=O)Nc1ccccc1O)N/N=C/c1ccccc1O	-	-	-
C[C@H]1CN([C@@H](C)CO)C(=O)c2cccc(NC(=O)CCCCCC(=O)Nc3ccccc3N)c2O[C@@H]1CN(C)Cc1ccc2c(c1)OCO2	-	72	-
Cc1ccc(S(=O)(=O)Nc2ccc3c(c2)CC(=O)N([C@@H](C)CO)C[C@@H](C)[C@@H](CN(C)S(=O)(=O)c2ccc(C)cc2)O3)cc1	-	62	-
C[C@H](CO)N1C[C@H](C)[C@@H](CN(C)Cc2ccc3c(c2)OCO3)Oc2ccc(NC(=O)CCCCCC(=O)Nc3ccccc3N)cc2C1=O	-	-	-
CC1=C(C/C=N/NC(=O)CCCCCC(=O)O)C(C)(C)CCC1	-	-	-
Cc1ccc(S(=O)(=O)N(C)C[C@H]2Oc3ccc(NC(=O)Nc4ccc(C(F)(F)F)cc4)cc3CC(=O)N([C@@H](C)CO)C[C@@H]2C)cc1	-	-	-
COc1ccc(NC(=O)Nc2ccc3c(c2)CC(=O)N([C@H](C)CO)C[C@@H](C)[C@@H](CN(C)Cc2ccc(Oc4ccccc4)cc2)O3)cc1	-	72	-
C[C@@H]1CN([C@@H](C)CO)C(=O)Cc2cc(NC(=O)Nc3ccc4c(c3)OCO4)ccc2O[C@@H]1CN(C)C(=O)Nc1ccc(C(F)(F)F)cc1	-	-	-
C[C@H](CO)N1C[C@H](C)[C@H](CN(C)Cc2ccc(C(=O)O)cc2)Oc2c(NC(=O)NC3CCCCC3)cccc2C1=O	-	-	-
C[C@H]1CN([C@@H](C)CO)C(=O)Cc2cc(NC(=O)CCC(F)(F)F)ccc2O[C@@H]1CN(C)Cc1ccc(C(=O)Nc2ccccc2N)cc1	-	-	-
O=C(O)CCCCCCC(=O)N/N=C/c1cc(O)ccc1Br	-	-	-
C[C@@H]1CCCCO[C@@H](CN(C)S(=O)(=O)c2ccc(Cl)cc2)[C@@H](C)CN([C@H](C)CO)C(=O)c2cc(NS(=O)(=O)c3ccc(Cl)cc3)ccc2O1	-	59	-
O=C(c1cccc(Cl)c1)N1CCOCC1	-	.	.
C[C@@H]1CCCCO[C@@H](CN(C)CC2CCCCC2)[C@@H](C)CN([C@H](C)CO)C(=O)c2cc(NS(=O)(=O)c3ccc(Cl)cc3)ccc2O1	-	62	-
O=C(O)CCCc1cc2cc(Br)ccc2o1	-	.	.
C[C@@H]1CN([C@@H](C)CO)C(=O)c2cccc(NC(=O)Nc3cccc4ccccc34)c2O[C@H]1CN(C)C(=O)Nc1ccccc1	-	-	-
C[C@@H]1CN([C@H](C)CO)C(=O)Cc2cc(NC(=O)Nc3ccc4c(c3)OCO4)ccc2O[C@H]1CN(C)C(=O)Nc1ccc(C(F)(F)F)cc1	-	-	-
C[C@H]1CN([C@@H](C)CO)C(=O)c2cccc(NC(=O)Nc3ccc(C(F)(F)F)cc3)c2O[C@H]1CN(C)Cc1ccc2c(c1)OCO2	-	85	-
CCC(C)C(NC(=O)C(C)(C)NC(=O)C(C)(CC)NC(=O)C(N)Cc1c[nH]c2ccccc12)C(=O)NC(=O)CCC(NC(C)=O)C(=O)O (centres undefined)	-	.	.
CCN(CC)CCC(=O)N1N=C(c2ccc(C)cc2)CC1c1ccc(OC)cc1 (centres undefined)	-	.	.
Cc1noc(C)c1NC(=O)N(C)C[C@@H]1Oc2ccc(NC(=O)NC3CCCCC3)cc2CC(=O)N([C@H](C)CO)C[C@@H]1C	-	-	-
Cc1ccc(S(=O)(=O)Nc2ccc3c(c2)CC(=O)N([C@H](C)CO)C[C@@H](C)[C@@H](CN(C)S(=O)(=O)c2ccc(Cl)cc2)O3)cc1	-	66	-
C[C@@H]1CN([C@H](C)CO)C(=O)c2cc(NC(=O)Nc3ccccc3)ccc2O[C@@H]1CN(C)Cc1ccc(C(F)(F)F)cc1	-	-	.
C[C@@H]1CN([C@@H](C)CO)C(=O)c2cccc(NC(=O)Nc3ccc4c(c3)OCO4)c2O[C@@H]1CN(C)C(=O)Nc1ccc(C(F)(F)F)cc1	-	-	-
SMILES	YB-1 expr inh	T cruzi intra	INS-1E rescue
C[C@H](CO)N1C[C@H](C)[C@H](CN(C)Cc2ccc(C(F)(F)F)cc2)Oc2ccc(NS(=O)(=O)c3ccccc3)cc2CC1=O	-	-	-
C[C@H](CO)N1C[C@H](C)[C@@H](CN(C)C(=O)NC2CCCCC2)Oc2c(NC(=O)c3cnccn3)cccc2C1=O	-	-	-
C[C@@H]1CN([C@H](C)CO)C(=O)c2cccc(NC(=O)c3nc4ccccc4s3)c2O[C@H]1CN(C)C(=O)Nc1ccc(C(F)(F)F)cc1	-	61	-
C[C@H]1CN([C@@H](C)CO)C(=O)Cc2cc(NS(=O)(=O)c3ccc(F)cc3)ccc2O[C@H]1CN(C)Cc1ccc(C(=O)Nc2ccccc2N)cc1	-	71	-
C[C@H]1CN([C@@H](C)CO)C(=O)c2cc(NC(=O)Nc3ccc(C(F)(F)F)cc3)ccc2O[C@H]1CN(C)Cc1ccc(Oc2ccccc2)cc1	-	80.1	-
C[C@@H]1CN([C@@H](C)CO)C(=O)c2cccc(NS(=O)(=O)c3ccc(Cl)cc3)c2O[C@@H]1CN(C)C(=O)Nc1ccc(C(F)(F)F)cc1	-	82.6	-
O=C(NO)c1ccc(C(=O)N/N=C/c2cccnc2Br)cc1	-	-	-
C[C@@H]1CN([C@@H](C)CO)C(=O)c2cccc(NC(=O)c3nc4ccccc4s3)c2O[C@H]1CN(C)C(=O)Nc1ccc(F)cc1	-	-	-
O=C(O)c1ccccc1Sc1ccccc1S(=O)(=O)NC12CC3CC(CC(C3)C1)C2	-	.	.
C[C@@H]1CN([C@@H](C)CO)C(=O)c2cccc(NC(=O)Nc3ccc(C(F)(F)F)cc3)c2O[C@@H]1CN(C)Cc1ccc(C(F)(F)F)cc1	-	81	-
C[C@@H]1CN([C@H](C)CO)C(=O)c2cccc(NC(=O)c3nc4ccccc4s3)c2O[C@H]1CN(C)Cc1ccc(Cl)c(Cl)c1	-	-	-
C[C@@H]1CN([C@@H](C)CO)C(=O)c2cccc(NC(=O)CCCCCC(=O)Nc3ccccc3N)c2O[C@H]1CN(C)Cc1ccc2c(c1)OCO2	-	59	-
CC(C)NC(=O)Nc1ccc2c(c1)C(=O)N([C@H](C)CO)C[C@H](C)[C@@H](CN(C)Cc1ccc(Oc3ccccc3)cc1)O2	-	-	-
Cc1ccc(S(=O)(=O)Nc2ccc3c(c2)CC(=O)N([C@@H](C)CO)C[C@@H](C)[C@@H](CN(C)S(=O)(=O)c2cccs2)O3)cc1	-	-	-
C[C@@H]1CN([C@@H](C)CO)C(=O)c2cccc(NC(=O)c3nc4ccccc4s3)c2O[C@H]1CN(C)C(=O)Nc1ccc(C(F)(F)F)cc1	-	84	-
C[C@@H]1O[C@@H](OC[C@H]2O[C@@H](Oc3cc(O)c4c(c3)OC(c3ccc(O)cc3)CC4=O)[C@H](O)[C@@H](O)[C@@H]2O)[C@H](O)[C@H](O)[C@H]1O (some centres undefined)	-	.	.
Cc1noc(C)c1S(=O)(=O)Nc1ccc2c(c1)CC(=O)N([C@@H](C)CO)C[C@H](C)[C@H](CN(C)Cc1ccc(-c3ccccc3)cc1)O2	-	-	-
